Legend:
Plasmodium falciparum [1] = test: Antiplasmodial activity against chloroquine-sensitive Plasmodium falciparum HB3 assessed as SYBR Green 1 fluorescence emission after 72 hrs; type: functional, organism-based; conditions: HB3, 72 h
In short: (§1)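 Sorbitol-synchronized P. falciparum cultures (>95% ring stage) exposed to serial drug dilutions in complete medium at 0.5% parasitemia, 1% hematocrit final. Incubated 72 h, 37 °C. SYBR Green I then added, 1 h at 37 °C. Fluorescence read at 530 nm emission, 490 nm excitation. Each dilution run in triplicate; IC50 averaged from at least two separate assays.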

Plasmodium falciparum [2] = test: Antiplasmodial activity against chloroquine-resistant Plasmodium falciparum Dd2 assessed as SYBR Green 1 fluorescence emission after 72 hrs; type: functional, organism-based; conditions: Dd2, 72 h; in short: as §1
[3] = Resistance index, ratio IC50 for chloroquine-resistant Plasmodium falciparum Dd2 to IC50 for chloroquine-sensitive Plasmodium falciparum HB3; type: functional

| SMILES | IC50 (Plasmodium falciparum [1]) [nM] | IC50 (Plasmodium falciparum [2]) [nM] | Ratio IC50 [3] |
| --- | --- | --- | --- |
| CCN(CC)CCCN(CC)CCOc1ccnc2cc(Cl)ccc12 | 321 | 409 | 1.3 |
| CCN(CC)CCC(=O)NCCOc1ccnc2cc(Cl)ccc12 | 1710 | 1460 | 0.9 |
| CCN(CC)CCC(=O)NCCCOc1ccnc2cc(Cl)ccc12 | 2320 | 752 | 0.3 |
| CCN(CC)CCNCCNc1ccnc2cc(Cl)ccc12 | 10.8 | 1570 | 145 |
| CCN(CC)CCCCCCNCCNc1ccnc2cc(Cl)ccc12 | 68.9 | 231 | 3.4 |
| CCN(CC)CCCN(CC)CCCOc1ccnc2cc(Cl)ccc12 | 77.5 | 108 | 1.4 |
| CCN(CC)CCCCNCCNc1ccnc2cc(Cl)ccc12 | 30.7 | 1270 | 41.5 |
| CCN(CC)CC(=O)NCCNc1ccnc2cc(Cl)ccc12 | 715 | 3360 | 4.7 |
| CCN(CC)CCN(CCNc1ccnc2cc(Cl)ccc12)CCN(CC)CC | 7 | 151 | 21.5 |
| CCN(CC)CCCNCCOc1ccnc2cc(Cl)ccc12 | 94.6 | 214 | 2.3 |
| CCN(CC)CCCC(=O)NCCNc1ccnc2cc(Cl)ccc12 | 225 | 1190 | 5.3 |
| CCN(CC)CCCCCNCCNc1ccnc2cc(Cl)ccc12 | 28.9 | 459 | 15.9 |
| CCN(CC)CCCCC(=O)NCCNc1ccnc2cc(Cl)ccc12 | 228 | 1190 | 5.2 |
| CCN(CC)CCCCCCN(CC)CCNc1ccnc2cc(Cl)ccc12 | 5 | 19.9 | 4 |
| CCN(CC)CCN(CC)CCNc1ccnc2cc(Cl)ccc12 | 5 | 53 | 10.5 |
| CCN(CC)CCCCCN(CC)CCNc1ccnc2cc(Cl)ccc12 | 8.9 | 38.7 | 4.3 |
| CCN(CC)CCCCN(CC)CCNc1ccnc2cc(Cl)ccc12 | 5.1 | 36.2 | 7.1 |
| CCN(CC)CCCNCCCOc1ccnc2cc(Cl)ccc12 | 19.7 | 240 | 12.2 |
| CCN(CC)CCC(=O)NCCNc1ccnc2cc(Cl)ccc12 |  |  | 24.1 |
| CCN(CC)CCCCCC(=O)NCCNc1ccnc2cc(Cl)ccc12 | 287 | 2700 | 9.4 |
